What was measured:
[1] = Drug uptake in human PC3 cells xenografted mouse tumor at 3.7 MBq, iv after 30 mins by micro PET imaging; assay type: ADME, organism-based, Neoplasm, PC-3; details: in vivo, 0.5 h
Method in brief: (§1)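 PC-3 xenograft nude mice (tumors 100–300 mm³) were given ~3.7 MBq (100 μCi) i.v. by tail vein under isoflurane. Static 5-min scans were taken at 30 min, 1 and 2 h (n = 4), plus a 35-min dynamic scan starting 1 min pi in one mouse. Images were OSEM-reconstructed without attenuation correction. Tumor and organ %ID/g came from ROIs on decay-corrected coronal images, assuming 1 g/mL density.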

[2] = Drug uptake in human PC3 cells xenografted mouse tumor at 3.7 MBq, iv after 60 mins by micro PET imaging; assay type: ADME, organism-based, Neoplasm, PC-3; details: in vivo, 1 h; method in brief: as §1
[3] = Drug uptake in human PC3 cells xenografted mouse tumor at 3.7 MBq, iv after 120 mins by micro PET imaging; assay type: ADME, organism-based, Neoplasm, PC-3; details: in vivo, 2 h; method in brief: as §1
Liver [4] = test: Drug uptake in human PC3 cells xenografted mouse liver at 3.7 MBq, iv after 30 mins by micro PET imaging; assay type: ADME, organism-based, PC-3; details: in vivo, 0.5 h; method in brief: as §1
[5] = Ratio of drug uptake in tumor to blood from human PC3 cells xenografted mouse at 3.7 MBq, iv after 120 mins by micro PET imaging; assay type: ADME, organism-based, PC-3; details: tumour, 2 h
Method in brief: (§2)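 Tumor/nontumor ratios were calculated from ROI-derived %ID/g on decay-corrected 5-min static microPET scans at 2 h after ~3.7 MBq i.v. tracer in PC-3 xenograft nude mice (n = 4).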

[6] = Ratio of drug uptake in tumor to liver from human PC3 cells xenografted mouse at 3.7 MBq, iv after 120 mins by micro PET imaging; assay type: ADME, organism-based, PC-3; details: in vivo, 2 h; method in brief: as §2
[7] = Ratio of drug uptake in tumor to kidneys from human PC3 cells xenografted mouse at 3.7 MBq, iv after 120 mins by micro PET imaging; assay type: ADME, organism-based, PC-3; details: in vivo, 2 h; method in brief: as §2
[8] = Ratio of drug uptake in tumor to muscle from human PC3 cells xenografted mouse at 3.7 MBq, iv after 120 mins by micro PET imaging; assay type: ADME, organism-based, PC-3; details: in vivo, 2 h; method in brief: as §2
[9] = Drug uptake in human PC3 cells xenografted mouse tumor at 3.7 MBq, iv by micro PET imaging in presence of RGD; assay type: ADME, organism-based, Neoplasm, PC-3; details: in vivo
Method in brief: (§3)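 PC-3 tumor-bearing mice were co-injected i.v. with 3.7 MBq tracer and a blocking dose of c(RGDyK) (10 mg/kg), Aca-BBN(7–14) (15 mg/kg), or both. A 5-min static microPET scan was taken at 1 h pi (n = 3), and ROI-derived %ID/g was measured on decay-corrected coronal images.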

[10] = Drug uptake in human PC3 cells xenografted mouse tumor at 3.7 MBq, iv by micro PET imaging in presence of BBN; assay type: ADME, organism-based, Neoplasm, PC-3; details: in vivo; method in brief: as §3
[11] = Drug uptake in human PC3 cells xenografted mouse tumor at 3.7 MBq, iv by micro PET imaging in presence of RGD and BBN; assay type: ADME, organism-based, Neoplasm, PC-3; details: in vivo; method in brief: as §3
[12] = Drug uptake in human PC3 cells xenografted mouse tumor at 3.7 MBq, iv after 5 mins by micro PET imaging; assay type: ADME, organism-based, Neoplasm, PC-3; details: in vivo; method in brief: as §1
[13] = Drug uptake in human PC3 cells xenografted mouse tumor at 3.7 MBq, iv after 15 mins by micro PET imaging; assay type: ADME, organism-based, Neoplasm, PC-3; details: in vivo, 0.25 h; method in brief: as §1
[14] = Biodistribution in human PC3 cells xenografted athymic nude mouse tumor at 0.74 MBq, iv after 1 hr; assay type: ADME, organism-based, Neoplasm, PC-3; details: in vivo
Method in brief: (§4)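 PC-3 human prostate carcinoma cells were grown in F-12K with 10% FBS, and 5×10^6 cells were injected s.c. into the right front flank of male athymic nude mice. Each mouse received 0.74 MBq (20 μCi) tracer and was sacrificed at 1 h pi. Tissues were wet-weighed and γ-counted against an injectate aliquot. Values are %ID/g normalized to 20 g body mass, mean ± SD, n = 4.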

Kidney = test: Biodistribution in human PC3 cells xenografted athymic nude mouse kidney at 0.74 MBq, iv after 1 hr; assay type: ADME, organism-based, PC-3; details: in vivo; method in brief: as §4
Blood = test: Biodistribution in human PC3 cells xenografted athymic nude mouse blood at 0.74 MBq, iv after 1 hr; assay type: ADME, organism-based, PC-3; details: in vivo; method in brief: as §4
Heart = test: Biodistribution in human PC3 cells xenografted athymic nude mouse heart at 0.74 MBq, iv after 1 hr; assay type: ADME, organism-based, PC-3; details: in vivo; method in brief: as §4
Liver [15] = test: Biodistribution in human PC3 cells xenografted athymic nude mouse liver at 0.74 MBq, iv after 1 hr; assay type: ADME, organism-based, PC-3; details: in vivo; method in brief: as §4
Spleen = test: Biodistribution in human PC3 cells xenografted athymic nude mouse spleen at 0.74 MBq, iv after 1 hr; assay type: ADME, organism-based, PC-3; details: in vivo; method in brief: as §4
Bone = test: Biodistribution in human PC3 cells xenografted athymic nude mouse bone at 0.74 MBq, iv after 1 hr; assay type: ADME, organism-based, Bone element, PC-3; details: in vivo; method in brief: as §4
Muscle tissue = test: Biodistribution in human PC3 cells xenografted athymic nude mouse muscle at 0.74 MBq, iv after 1 hr; assay type: ADME, organism-based, PC-3; details: in vivo; method in brief: as §4
PC-3 [16] = test: Cellular uptake in human PC3 cells after 30 mins; assay type: ADME, cell-based; details: pc-3, 0.5 h
Method in brief: (§5)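 PC-3 cells were seeded at 5×10^5 per well and left overnight, then PBS-rinsed and incubated with ~0.3 μCi/well radiotracer in culture medium at 37 or 4 °C for 15–120 min. Cells were washed with chilled PBS, trypsinized and γ-counted. Uptake is % of added radioactivity; two experiments, triplicate wells.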

PC-3 [17] = test: Cellular uptake in human PC3 cells after 15 mins; assay type: ADME, cell-based; details: pc-3, 0.25 h; method in brief: as §5
PC-3 [18] = test: Cellular uptake in human PC3 cells after 60 mins; assay type: ADME, cell-based; details: pc-3, 1 h; method in brief: as §5
PC-3 [19] = test: Cellular uptake in human PC3 cells after 120 mins; assay type: ADME, cell-based; details: pc-3, 2 h; method in brief: as §5
PC-3 [20] = test: Inhibition of cellular uptake in human PC3 cells after 60 mins in presence of RGD; details: pc-3, 1 h
PC-3 [21] = test: Inhibition of cellular uptake in human PC3 cells after 60 mins in presence of BBN; details: pc-3, 1 h
PC-3 [22] = test: Inhibition of cellular uptake in human PC3 cells after 60 mins in presence of RGD and BBN; details: pc-3, 1 h
[23] = target: Gastrin-releasing peptide receptor (Homo sapiens) (UniProt P30550); test: Displacement of [125I][Tyr4]BBN form gastrin-releasing peptide receptor in human PC3 cells
Chain of Gastrin-releasing peptide receptor (Homo sapiens) (P30550 whole entry, looked up): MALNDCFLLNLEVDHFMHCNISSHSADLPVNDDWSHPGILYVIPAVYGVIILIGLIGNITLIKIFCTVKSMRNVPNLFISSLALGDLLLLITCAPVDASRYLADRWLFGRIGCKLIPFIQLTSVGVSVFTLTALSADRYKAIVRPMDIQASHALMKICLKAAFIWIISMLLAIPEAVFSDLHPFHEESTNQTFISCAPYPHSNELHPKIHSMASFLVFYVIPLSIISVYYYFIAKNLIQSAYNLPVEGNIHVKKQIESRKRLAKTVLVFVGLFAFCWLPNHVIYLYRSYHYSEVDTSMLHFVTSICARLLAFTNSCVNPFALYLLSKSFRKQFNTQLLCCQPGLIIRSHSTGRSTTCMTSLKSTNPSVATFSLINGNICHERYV

SMILES: CSCC[C@@H](NC(=O)[C@H](CC(C)C)NC(=O)[C@@H](Cc1c[nH]cn1)NC(=O)CNC(=O)[C@H](NC(=O)[C@H](C)NC(=O)[C@@H](Cc1c[nH]c2ccccc12)NC(=O)[C@H](CCC(N)=O)NC(=O)CCCCCNC(=O)CC[C@H](NC(=O)COCCOCCOCCNC(=O)c1ccc([18F])cc1)C(=O)NCCCC[C@H]1NC(=O)[C@@H](CCCNC(=N)N)NC(=O)CNC(=O)[C@@H](CC(=O)O)NC(=O)[C@H](Cc2ccc(O)cc2)NC1=O)C(C)C)C(N)=O
- Drug uptake [1]: 6.35 % ID/g
- Drug uptake [2]: 4.41 % ID/g
- Drug uptake [3]: 2.88 % ID/g
- Drug uptake (Liver [4]): 2 % ID/g
- Ratio [5]: 8.1
- Ratio [6]: 6.43
- Ratio [7]: 1.44
- Ratio [8]: 10.54
- Drug uptake [9]: 2.19 % ID/g
- Drug uptake [10]: 1.58 % ID/g
- Drug uptake [11]: 0.43 % ID/g
- Drug uptake [12]: 3.54 % ID/g
- Drug uptake [13]: 4.86 % ID/g
- Drug uptake [14]: 4 % ID/g
- Drug uptake (Kidney): 4.87 % ID/g
- Drug uptake (Blood): 2 % ID/g
- Drug uptake (Heart): 2 % ID/g
- Drug uptake (Liver [15]): 2 % ID/g
- Drug uptake (Spleen): 2 % ID/g
- Drug uptake (Bone): 2 % ID/g
- Drug uptake (Muscle tissue): 2 % ID/g
- Drug uptake (PC-3 [16]): 5.51%
- Drug uptake (PC-3 [17]): 4.72%
- Drug uptake (PC-3 [18]): 5.87%
- Drug uptake (PC-3 [19]): 6.65%
- Inhibition (PC-3 [20]): 17.55%
- Inhibition (PC-3 [21]): 83.67%
- Inhibition (PC-3 [22]): 91.97%

SMILES: CSCC[C@@H](NC(=O)[C@H](CC(C)C)NC(=O)[C@@H](Cc1c[nH]cn1)NC(=O)CNC(=O)[C@H](NC(=O)[C@H](C)NC(=O)[C@@H](Cc1c[nH]c2ccccc12)NC(=O)[C@H](CCC(N)=O)NC(=O)CCCCCNC(=O)CC[C@H](NC(=O)COCCOCCOCCNC(=O)c1ccc(F)cc1)C(=O)NCCCC[C@H]1NC(=O)[C@@H](CCCNC(=N)N)NC(=O)CNC(=O)[C@@H](CC(=O)O)NC(=O)[C@H](Cc2ccc(O)cc2)NC1=O)C(C)C)C(N)=O
- IC50 ([23]; pc-3): 73.3 nM

SMILES: CSCC[C@H](NC(=O)[C@H](CC(C)C)NC(=O)[C@H](Cc1c[nH]cn1)NC(=O)CNC(=O)[C@@H](NC(=O)[C@H](C)NC(=O)[C@H](Cc1c[nH]c2ccccc12)NC(=O)[C@H](CCC(N)=O)NC(=O)CCCCCNC(=O)CC[C@H](NC(=O)COCCOCCOCCN)C(=O)NCCCC[C@@H]1NC(=O)[C@H](CCCNC(=N)N)NC(=O)CNC(=O)[C@H](CC(=O)O)NC(=O)[C@@H](Cc2ccc(O)cc2)NC1=O)C(C)C)C(N)=O
- IC50 [23]: 85.4 nM

From ChEMBL document CHEMBL1139378, “Dual integrin and gastrin-releasing peptide receptor targeted tumor imaging using 18F-labeled PEGylated RGD-bombesin heterodimer 18F-FB-PEG3-Glu-RGD-BBN” (J Med Chem, 2009)
